The source made the active and inactive calls. No cut-off for these calls is given here.
Key:
Sphingosine kinase 2 [1] = target: T1, Sphingosine kinase 2 (Homo sapiens, UniProt Q9NRA0); test: Inhibition of recombinant human Flag-tagged SphK2 transfected in HEK293 cells using d-erythro-sphingosine as substrate by [gamma32P]-ATP based assay
T1 sequence (Q9NRA0 whole entry): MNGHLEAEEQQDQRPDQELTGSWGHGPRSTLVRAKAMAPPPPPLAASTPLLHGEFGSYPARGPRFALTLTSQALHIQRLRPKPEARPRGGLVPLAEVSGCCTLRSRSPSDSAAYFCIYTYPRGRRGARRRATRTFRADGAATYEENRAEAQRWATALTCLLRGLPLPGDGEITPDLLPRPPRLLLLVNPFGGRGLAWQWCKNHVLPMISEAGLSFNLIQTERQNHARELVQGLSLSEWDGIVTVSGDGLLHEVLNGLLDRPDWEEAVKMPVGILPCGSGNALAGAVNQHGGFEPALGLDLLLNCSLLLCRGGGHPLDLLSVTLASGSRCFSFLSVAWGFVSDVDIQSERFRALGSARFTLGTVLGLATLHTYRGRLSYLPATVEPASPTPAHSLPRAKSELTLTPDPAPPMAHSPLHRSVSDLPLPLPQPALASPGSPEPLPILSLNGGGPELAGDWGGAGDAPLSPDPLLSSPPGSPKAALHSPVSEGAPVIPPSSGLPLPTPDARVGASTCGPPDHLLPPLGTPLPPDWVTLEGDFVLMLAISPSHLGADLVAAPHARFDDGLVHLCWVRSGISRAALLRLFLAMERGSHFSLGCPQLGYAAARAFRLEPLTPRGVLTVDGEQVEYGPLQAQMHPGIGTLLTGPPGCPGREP

Sphingosine kinase 1 = Sphingosine kinase 1 (Homo sapiens, UniProt Q9NYA1); test: Inhibition of recombinant human Flag-tagged SphK1 transfected in HEK293 cells using d-erythro-sphingosine as substrate by [gamma32P]-ATP based assay
Sphingosine kinase 1, sequence (Q9NYA1 whole entry, the tested form may be a part): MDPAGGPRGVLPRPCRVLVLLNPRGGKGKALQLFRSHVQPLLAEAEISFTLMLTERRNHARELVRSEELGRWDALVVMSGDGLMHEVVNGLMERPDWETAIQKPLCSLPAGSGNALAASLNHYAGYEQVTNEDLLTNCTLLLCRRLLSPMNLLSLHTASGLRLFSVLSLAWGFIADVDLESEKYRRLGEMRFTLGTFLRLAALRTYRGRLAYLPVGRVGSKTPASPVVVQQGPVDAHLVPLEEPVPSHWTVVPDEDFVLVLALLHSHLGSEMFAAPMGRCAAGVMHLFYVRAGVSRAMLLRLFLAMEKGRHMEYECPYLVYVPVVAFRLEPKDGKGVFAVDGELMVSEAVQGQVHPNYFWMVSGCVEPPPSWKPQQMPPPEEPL

[2] = target: T2, Sphingosine kinase 2 (Homo sapiens) (UniProt Q9NRA0); test: Inhibition of recombinant human N-terminal His-tagged SphK2 (2 to 654 residues) expressed in baculovirus infected Sf21 cells at 125 uM using d-erythro-sphingosine as substrate incubated for 1 hr by ADP-Glo assay relative to control
T2 sequence (whole entry): T1 sequence (Q9NRA0 whole entry)

U-251 = test: Cytotoxicity against human U-251MG cells assessed as reduction in cell viability at 125 uM incubated for 24 hrs by Hoechst 33258 and PI staining based imaging analysis; assay type: functional
Summary of the method: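 U-251 MG glioblastoma cells grown in RPMI-1640 with 10% FBS, 1 mM sodium pyruvate and 1x Pen-Strep at 37 °C, 5% CO2. Seeded at 3000 cells/well, left about 16 h, then medium replaced with fresh medium containing 125 µM compound for 24 h. Stained with Hoechst 33258 for total cells and propidium iodide for apoptotic cells. Triplicate, S.E. reported.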

Sphingosine kinase 2 [3] = target: T1, Sphingosine kinase 2; test: Inhibition of recombinant human N-terminal His-tagged SphK2 (2 to 654 residues) expressed in baculovirus infected Sf21 cells using d-erythro-sphingosine as substrate incubated for 1 hr by ADP-Glo assay

Structure (SMILES) | inhibition [2] [%] | IC50 (Sphingosine kinase 2 [3]) [nM] | inhibition (U-251) | further results
Cc1ccc(S(=O)(=O)Nc2cccc(/C=N/c3ccccc3NS(=O)(=O)c3ccc(C)cc3)c2)cc1 | – | – | – | Ki (Sphingosine kinase 2 [1]): 6900 nM; Ki (Sphingosine kinase 1): 27000 nM
N=C(N)C1(c2nc(-c3ccc(Cn4cc(C5CC5)nn4)cc3)no2)CC1 | > 50 | – | – | –
Cn1cc(-c2cn(Cc3ccc(-c4noc(C5(C(=N)N)CC5)n4)cc3)nn2)cn1 | > 50 | – | Active | –
Cn1cc(-c2cn(Cc3ccc(-c4noc(C[C@@H]5CCCN5C(=N)N)n4)cc3)nn2)cn1 | > 50 | – | – | –
O=C(NCc1ccncc1)C12CC3CC(C1)CC(c1ccc(Cl)cc1)(C3)C2 [ABC-294640] | – | – | – | inhibition at 125 µM (U-251): 50%
N=C(N)N1CCC[C@H]1Cc1nc(-c2ccc(Cn3cc(-c4ccc(C(F)(F)F)cc4)nn3)cc2)no1 | – | – | Active | –
N=C(N)N1CCC[C@H]1c1nc(-c2ccc(Cn3cc(-c4ccccc4)nn3)cc2)no1 | > 50 | – | – | –
N=C(N)N1CCC[C@H]1Cc1nc(-c2ccc(Cn3cc(-c4ccccc4)nn3)cc2)no1 | > 50 | – | Active | –
N=C(N)N1CCC[C@H]1Cc1nc(-c2ccc(Nc3nc(-c4cccc(C(F)(F)F)c4)cs3)cc2)no1 | > 50 | 280 | – | –
N=C(N)C1(c2nc(-c3ccc(Cn4cc(-c5ccccc5)nn4)cc3)no2)CC1 | > 50 | – | Active | –
N=C(N)N1CCC[C@H]1Cc1nc(-c2ccc(Cn3cc(-c4ccccn4)nn3)cc2)no1 | > 50 | – | – | –

Now from value to compound, other results behind:

inhibition [2] [%] | IC50 (Sphingosine kinase 2 [3]) [nM] | Structure (SMILES) | inhibition (U-251) | further results
> 50 | 266 | COc1ccc(-c2cn(Cc3ccc(-c4noc([C@@H]5CCCN5C(=N)N)n4)cc3)nn2)cc1 | Active | –
> 50 | 254 | CCCCc1cn(Cc2ccc(-c3noc([C@@H]4CCCN4C(=N)N)n3)cc2)nn1 | – | –
> 50 | 391 | N=C(N)N1CCC[C@H]1c1nc(-c2ccc(Cn3cc(-c4ccc(F)cc4)nn3)cc2)no1 | – | –
> 50 | – | N=C(N)N1CCC[C@H]1c1nc(-c2ccc(Cn3cc(-c4ccccn4)nn3)cc2)no1 | – | –
> 50 | 359 | N=C(N)N1CCC[C@H]1c1nc(-c2ccc(Cn3cc(-c4ccc(C(F)(F)F)cc4)nn3)cc2)no1 | Active | –
> 50 | 248 | N=C(N)N1CCC[C@H]1c1nc(-c2ccc(Cn3cc(C4CC4)nn3)cc2)no1 | – | –
> 50 | – | COc1ccc(-c2cn(Cc3ccc(-c4noc(C[C@@H]5CCCN5C(=N)N)n4)cc3)nn2)cc1 | Active | –
> 50 | 687 | N=C(N)N1CCC[C@H]1c1nc(-c2ccc(Cn3cc(-c4cccs4)nn3)cc2)no1 | – | –
